Results as given in ChEMBL document CHEMBL3272055, “2,3-Disubstituted 1,8-naphthyridines as potential diuretic agents. 2. 5,7-Dimethyl derivatives” (J Med Chem, 1977).

Tests used:
[1] = tested on: Rattus norvegicus; assay: Ratio of natriuretic activity in nonloaded rat assessed as increase in Na+ secretion at 15 mg/kg to kaliuretic activity in nonloaded rat assessed as increase in K+ secretion at 15 mg/kg
Summary of the method: (§1)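 Nonloaded rats dosed at 2 or 15 mg/kg. Urine was collected cumulatively over 6 h and urine volume, Na+ and K+ (mequiv) measured. Values are means of eight rats, reported as drug versus control, with the Na+/K+ ratio derived from these.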

[2] = tested on: Rattus norvegicus; assay: Natriuretic activity in nonloaded rat assessed as increase in Na+ secretion at 15 mg/kg after 6 hrs relative to control; assay type: functional; summary of the method: as §1
[3] = tested on: Rattus norvegicus; assay: Natriuretic activity in nonloaded rat assessed as increase in Na+ secretion at 2 mg/kg after 6 hrs relative to control; assay type: functional; summary of the method: as §1
[4] = tested on: Rattus norvegicus; assay: Diuretic activity in nonloaded rat assessed as urine volume at 2 mg/kg after 6 hrs relative to control; assay type: functional; summary of the method: as §1
[5] = tested on: Rattus norvegicus; assay: Diuretic activity in nonloaded rat assessed as urine volume at 15 mg/kg after 6 hrs relative to control; assay type: functional; summary of the method: as §1
[6] = tested on: Rattus norvegicus; assay: Toxicity in nonloaded rat assessed as kaluretic effect by measuring increase in K+ secretion at 15 mg/kg after 6 hrs relative to control; assay type: organism-based; set-up: dose 15 mg/kg; details: in vivo; summary of the method: as §1
[7] = tested on: Rattus norvegicus; assay: Toxicity in nonloaded rat assessed as kaluretic effect by measuring increase in K+ secretion at 2 mg/kg after 6 hrs relative to control; assay type: organism-based; set-up: dose 2 mg/kg; details: in vivo; summary of the method: as §1
[8] = tested on: Rattus norvegicus; assay: Diuretic activity in saline-loaded Wistar albino rat assessed as increase of saline-load excretion at 15 mg/kg, ip measured for 6 hrs relative to control; assay type: functional, Urine; details: route intraperitoneal
Summary of the method: (§2)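 Saline-loaded rats given compound ip, screened at 15 mg/kg, with actives retested at 2 mg/kg. Diuresis was read as urine volume output over 6 h by a modified Lipschitz method and expressed as % of the saline load excreted, as an increase over controls. A response under 21.8% above control was counted insignificant. Activity was also expressed relative to triamterene.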

[9] = tested on: Rattus norvegicus; assay: Diuretic activity in saline-loaded Wistar albino rat assessed as increase of saline-load excretion at 2 mg/kg, ip measured for 6 hrs relative to control; assay type: functional, Urine; details: route intraperitoneal; summary of the method: as §2
[10] = tested on: Rattus norvegicus; assay: Ratio of natriuretic activity in nonloaded rat assessed as increase in Na+ secretion at 2 mg/kg to kaliuretic activity in nonloaded rat assessed as increase in K+ secretion at 2 mg/kg; summary of the method: as §1
[11] = tested on: Rattus norvegicus; assay: Diuretic activity in saline-loaded Wistar albino rat assessed as increase of saline-load excretion at 2 mg/kg, ip measured for 6 hrs relative to triamterene; assay type: functional, Urine; details: route intraperitoneal; summary of the method: as §2
[12] = tested on: Rattus norvegicus; assay: Diuretic activity in saline-loaded Wistar albino rat assessed as increase of saline-load excretion at 15 mg/kg, ip measured for 6 hrs relative to triamterene; assay type: functional, Urine; details: route intraperitoneal; summary of the method: as §2

Structure (SMILES): CCCCNC(=O)c1cc2c(C)cc(C)nc2nc1N
- Ratio [1]: 1.71
- Activity [2]: 0.427 milliequivalent
- Activity [3]: 0.471 milliequivalent
- Activity [4]: 3.7 mL
- Activity [5]: 4.1 mL
- Activity [6]: 0.25 milliequivalent
- Activity [7]: 0.217 milliequivalent
- Activity [8]: 152.7%
- Activity [9]: 43.2%
- Ratio [10]: 2.17
- fold change (FC) [11]: 1.25
- fold change (FC) [12]: 2.64

Structure (SMILES): CCNC(=O)c1cc2c(C)cc(C)nc2nc1N
- Ratio [1]: 1.64
- Activity [2]: 0.495 milliequivalent
- Activity [5]: 3.7 mL
- Activity [6]: 0.301 milliequivalent
- Activity [8]: 47.7%
- Activity [9]: <21.8%
- fold change (FC) [12]: 0.83

Structure (SMILES): CCCNC(=O)c1cc2c(C)cc(C)nc2nc1N
- Ratio [1]: 1.64
- Activity [2]: 0.41 milliequivalent
- Activity [5]: 3.9 mL
- Activity [6]: 0.25 milliequivalent
- Activity [8]: 53.7%
- Activity [9]: <21.8%
- fold change (FC) [12]: 0.93

Structure (SMILES): CCCCCNC(=O)c1cc2c(C)cc(C)nc2nc1N
- Ratio [1]: 1.48
- Activity [2]: 0.39 milliequivalent
- Activity [5]: 2.9 mL
- Activity [6]: 0.263 milliequivalent
- Activity [8]: 23.4%
- Activity [9]: <21.8%
- fold change (FC) [12]: 0.4

Structure (SMILES): COC(=O)c1cc2c(C)cc(C)nc2nc1N
- Ratio [1]: 1.05
- Activity [2]: 0.221 milliequivalent
- Activity [5]: 1.6 mL
- Activity [6]: 0.21 milliequivalent
- Activity [8]: 47.3%
- Activity [9]: <21.8%
- fold change (FC) [12]: 0.82

Structure (SMILES): Cl.NC(=O)c1cc2cccnc2nc1N.O
- Ratio [1]: 4.75
- Activity [2]: 0.765 milliequivalent
- Activity [5]: 5.3 mL
- Activity [6]: 0.161 milliequivalent
- Activity [8]: 67.5%
- Activity [9]: 62.9%
- fold change (FC) [11]: 3
- fold change (FC) [12]: 1.41

Structure (SMILES): Nc1nc(N)c2nc(-c3ccccc3)c(N)nc2n1 [TRIAMTERENE]
- Ratio [1]: 5.84
- Activity [2]: 0.804 milliequivalent
- Activity [5]: 4.9 mL
- Activity [6]: 0.136 milliequivalent
- Activity [8]: 57.8%
- Activity [9]: 34.5%
